Assays:
D(2) dopamine receptor [1] = target: T1, D(2) dopamine receptor (Bos taurus, UniProt P20288); assay: Affinity for Dopamine receptor D2 using [3H]YM-09151-2 was carried out on bovine retinal membrane preparations (low-affinity); set-up: species or system Retina
Summary of the method: (§1)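 Retinal membranes were prepared in Tris/EDTA/Ca/Mg/K/NaCl saline, pH 7.4, at about 4 mg wet tissue/mL. They were incubated with 0.1 nM [3H]-YM-09-151-2 at 30 °C for 60 min, in duplicate, with 2 mM DA defining nonspecific binding, followed by rapid filtration. Displacement curves were fitted to a two-site model, giving high- and low-affinity Ki from IC50 using Kd 0.4 nM.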

D(2) dopamine receptor [2] = target: T1, D(2) dopamine receptor; assay: Affinity for Dopamine receptor D2 using [3H]YM-09151-2 was carried out on bovine retinal membrane preparations (high-affinity); set-up: species or system Retina; summary of the method: as §1
D(2) dopamine receptor [3] = target: T1, D(2) dopamine receptor; assay: Affinity for Dopamine receptor D2 using [3H]-YM-09151-2 was carried out on bovine striatal membrane preparations; set-up: species or system Striatum
Summary of the method: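 Competition binding on bovine striatal membranes: homogenised in Tris 50, EDTA 1, CaCl2 1.5, MgCl2 4, KCl 5, NaCl 120 mM, pH 7.4; centrifuged 48 000 g, 20 min, 4 °C, washed, used at ~1.25 mg wet tissue/mL. 0.1 nM [3H]-YM-09-151-2 (Kd 0.4 nM), 60 min at 30 °C, duplicates; nonspecific with 2 mM DA; vacuum filtration; Ki from IC50.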

D(1A) dopamine receptor = D(1A) dopamine receptor (Bos taurus, UniProt Q95136); assay: Affinity for Dopamine receptor D1 using [3H]SCH-23390 was carried out on bovine retinal membrane preparations; set-up: species or system Retina
Sequence of D(1A) dopamine receptor (Q95136 whole entry): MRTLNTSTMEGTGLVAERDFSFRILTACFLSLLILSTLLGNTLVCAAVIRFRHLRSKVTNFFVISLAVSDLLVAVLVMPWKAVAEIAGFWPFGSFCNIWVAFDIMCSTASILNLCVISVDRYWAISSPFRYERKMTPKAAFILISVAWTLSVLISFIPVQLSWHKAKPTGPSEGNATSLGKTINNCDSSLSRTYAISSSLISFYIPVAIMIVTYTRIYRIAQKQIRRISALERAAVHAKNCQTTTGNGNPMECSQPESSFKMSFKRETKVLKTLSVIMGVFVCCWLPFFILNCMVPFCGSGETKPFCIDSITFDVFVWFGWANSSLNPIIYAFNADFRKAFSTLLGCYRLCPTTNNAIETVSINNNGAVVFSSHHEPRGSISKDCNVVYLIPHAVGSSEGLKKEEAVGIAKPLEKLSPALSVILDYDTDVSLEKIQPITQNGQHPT
Summary of the method: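 Bovine retinal membranes were homogenized in Tris 50 mM, EDTA 1, CaCl2 1.5, MgCl2 4, KCl 5, NaCl 120 mM, pH 7.4, and used at about 4 mg wet tissue/mL. They were incubated with 0.5 nM [3H]-SCH23390 for 20 min at 30 °C, in duplicate. Nonspecific binding was set with 2 mM DA, and bound ligand was separated by vacuum filtration. Ki was derived from IC50 using Kd 2 nM.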

T1 sequence (P20288 whole entry): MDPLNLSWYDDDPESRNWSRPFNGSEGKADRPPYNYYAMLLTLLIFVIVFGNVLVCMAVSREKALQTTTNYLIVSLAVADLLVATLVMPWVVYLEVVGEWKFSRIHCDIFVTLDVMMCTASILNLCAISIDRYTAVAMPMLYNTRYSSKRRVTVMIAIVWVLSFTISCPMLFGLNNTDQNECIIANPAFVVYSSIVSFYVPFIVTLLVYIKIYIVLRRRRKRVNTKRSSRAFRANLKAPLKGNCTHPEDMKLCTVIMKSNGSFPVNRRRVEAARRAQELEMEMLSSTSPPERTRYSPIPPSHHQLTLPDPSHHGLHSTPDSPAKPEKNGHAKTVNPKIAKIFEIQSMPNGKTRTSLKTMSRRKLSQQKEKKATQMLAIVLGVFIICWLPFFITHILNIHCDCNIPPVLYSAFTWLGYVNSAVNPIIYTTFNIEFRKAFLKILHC

Compound | Ki (D(2) dopamine receptor [3]) [µM] | Ki (D(2) dopamine receptor [1]) [µM] | Ki (D(2) dopamine receptor [2]) [µM] | Ki (D(1A) dopamine receptor) [µM]
CCCN1CCCC(c2ccc(C)cc2)C1 (centres undefined) | 13.8 | 35.4 | 0.044 | > 10
CCCN1CCCC(c2cccc(C)c2)C1 (centres undefined) |  | 15.9 | 0.042 | > 10
CCCN1CCCC(c2ccccc2)C1 (centres undefined) | 10.8 | 43.7 | 0.039 | > 10
CCCN1CCCC(c2ccccc2C)C1 (centres undefined) | 1.51 | 26.7 | 0.449 | > 10
CCCN1CCCC(c2ccc(C)c(C)c2)C1 (centres undefined) | 8.1 | 7.6 | 0.027 | > 10

More lines, main results first:

Ki (D(2) dopamine receptor [3]) [µM] | Compound | Ki (D(2) dopamine receptor [1]) [µM] | Ki (D(2) dopamine receptor [2]) [µM] | Ki (D(1A) dopamine receptor) [µM]
0.42 | CCCN1CCCC(C2CCCCC2C)C1 (centres undefined) | 43.2 | 0.026 | > 10
14.4 | CCCN1CCCC(C2CCCCC2)C1 (centres undefined) | 24.9 | 0.004 | > 10
20 | CCCN1CCCC(C2CCC(C)CC2)C1 (centres undefined) | 64 | 0.004 | > 10
10 | CCCN1CCCC(C2CCCC(C)C2)C1 (centres undefined) | 27 | 0.005 | > 10
18.3 | Cc1cccc(C(=O)NCN2CCN(c3ccccc3C#N)CC2)c1 [PD-168,077] | 6.3 | 0.025 | > 10

From ChEMBL document CHEMBL1145978, “New N-n-propyl-substituted 3-aryl- and 3-cyclohexylpiperidines as partial agonists at the D4 dopamine receptor” (J Med Chem, 2003)
